Source: ChEMBL document CHEMBL2177069, “Novel peptidomimetic compounds containing redox active chalcogens and quinones as potential anticancer agents” (Eur J Med Chem, 2012)

Tests used:
[1] = system: DU-145; assay: Cytotoxicity against human DU145 cells; format: functional
[2] = system: Saccharomyces cerevisiae; assay: Growth inhibition of UFD2-deficient Saccharomyces cerevisiae YDL190C mutant at 20 ug/disc after 24 to 48 hrs by agar diffusion assay; format: functional; conditions: read-out: DIZ
Summary of the method: (§1)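 S. cerevisiae deletion mutants or wild type grown on YPD, seeded into liquid agar medium at an optical density of 0.1. 6 mm paper discs soaked with methanolic compound solution were placed on the plates and incubated at 30 °C. Growth was checked after 1 and 2 days, and the inhibition zone diameter was recorded in mm.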

[3] = system: Saccharomyces cerevisiae; assay: Growth inhibition of GTT2-deficient Saccharomyces cerevisiae YLL060C mutant at 20 ug/disc after 24 to 48 hrs by agar diffusion assay; format: functional; conditions: read-out: DIZ; summary of the method: as §1
[4] = system: Saccharomyces cerevisiae; assay: Growth inhibition of WSC4-deficient Saccharomyces cerevisiae YHL028W mutant at 20 ug/disc 24 to 48 hrs by agar diffusion assay; format: functional; conditions: read-out: DIZ; summary of the method: as §1
[5] = system: Saccharomyces cerevisiae; assay: Growth inhibition of PST2-deficient Saccharomyces cerevisiae YDR032C mutant at 20 ug/disc 24 to 48 hrs by agar diffusion assay; format: functional; conditions: read-out: DIZ; summary of the method: as §1
[6] = system: Saccharomyces cerevisiae; assay: Growth inhibition of SOD1-deficient Saccharomyces cerevisiae YJR104C mutant at 20 ug/disc after 24 to 48 hrs by agar diffusion assay; format: functional; conditions: read-out: DIZ; summary of the method: as §1
[7] = Cytotoxicity against human PHF cells after 24 hrs by MTT assay; format: cell-based
Summary of the method: (§2)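 MTT assay. Cells were seeded at 50,000 cells/mL in medium with 10% fetal calf serum and grown for two days at 37 °C, 10% CO2. Serial dilutions of compound were then added for 24 h. MTT was added (final 0.5 mg/mL) for 2 h, and the formazan was pelleted, washed, dissolved in isopropanol with 0.4% HCl and read at 590 nm. IC50 is the concentration giving 50% of untreated-control absorbance, taken from dose-response curves; mean of two parallel experiments.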

[8] = system: A-431; assay: Cytotoxicity against human A431 cells after 24 hrs by MTT assay; format: functional, cell-based; conditions: A-431, 24 h; summary of the method: as §2
[9] = system: A498; assay: Cytotoxicity against human A498 cells after 24 hrs by MTT assay; format: functional, cell-based; conditions: A498, 24 h; summary of the method: as §2
[10] = system: MCF7; assay: Cytotoxicity against human MCF7 cells after 24 hrs by MTT assay; format: functional, cell-based; conditions: MCF7, 24 h; summary of the method: as §2
[11] = system: MDA-MB-468; assay: Cytotoxicity against human MDA-MB-468 cells; format: functional
[12] = system: T47D; assay: Cytotoxicity against human T47D cells; format: functional
[13] = system: MDA-MB-231; assay: Cytotoxicity against human MDA-MB-231 cells; format: functional
[14] = system: UO-31; assay: Cytotoxicity against human UO31 cells; format: functional
[15] = system: SN12C; assay: Cytotoxicity against human SN12C cells; format: functional
[16] = system: RXF 393; assay: Cytotoxicity against human RXF393 cells; format: functional
[17] = system: ACHN; assay: Cytotoxicity against human ACHN cells; format: functional
[18] = system: A498; assay: Cytotoxicity against human A498 cells; format: functional
[19] = Cytotoxicity against human 786-O cells; format: functional
[20] = system: SK-OV-3; assay: Cytotoxicity against human SKOV3 cells; format: functional
[21] = system: NCI/ADR-RES; assay: Cytotoxicity against human NCI/ADR-RES cells; format: functional
[22] = system: OVCAR-4; assay: Cytotoxicity against human OVCAR4 cells; format: functional
[23] = system: OVCAR-5; assay: Cytotoxicity against human OVCAR5 cells; format: functional
[24] = system: SK-MEL-28; assay: Cytotoxicity against human SK-MEL-28 cells; format: functional
[25] = system: SK-MEL-2; assay: Cytotoxicity against human SK-MEL-2 cells; format: functional
[26] = system: MDA-MB-435; assay: Cytotoxicity against human MDA-MB-435 cells; format: functional
[27] = system: Malme-3M; assay: Cytotoxicity against human MALME-3M cells; format: functional
[28] = system: M14; assay: Cytotoxicity against human M14 cells; format: functional
[29] = system: U-251; assay: Cytotoxicity against human U251 cells; format: functional
[30] = system: LOX IMVI; assay: Cytotoxicity against human LOXIMVI cells; format: functional
[31] = system: SNB-75; assay: Cytotoxicity against human SNB75 cells; format: functional
[32] = system: SF-539; assay: Cytotoxicity against human SF539 cells; format: functional
[33] = system: HT-29; assay: Cytotoxicity against human HT-29 cells; format: functional
[34] = system: HCT-116; assay: Cytotoxicity against human HCT116 cells; format: functional
[35] = system: HCT-15; assay: Cytotoxicity against human HCT15 cells; format: functional
[36] = system: HCC 2998; assay: Cytotoxicity against human HCC2998 cells; format: functional
[37] = system: COLO 205; assay: Cytotoxicity against human COLO205 cells; format: functional
[38] = system: NCI-H522; assay: Cytotoxicity against human NCI-H522 cells; format: functional
[39] = system: HOP-92; assay: Cytotoxicity against human HOP92 cells; format: functional
[40] = system: NCI-H226; assay: Cytotoxicity against human NCI-H226 cells; format: functional
[41] = system: MOLT-4; assay: Cytotoxicity against human MOLT4 cells; format: functional
[42] = read-out: pLC50 (the source's name) (converted)

Q: Which GI50 [1] does the source give for `CC1=C([Se]CC(OC(=O)[C@@H](CO)NC(=O)OC(C)(C)C)C(=O)NCCCCCC(=O)OCc2ccccc2)C(=O)c2ccccc2C1=O` (some centres undefined) here?
A: 1.82 µM

Q: And the LC50 [1]?
A: 5.89 µM

Q: What about the TGI ([1]; read-out: pTGI (converted)) of the same compound?
A: 3.24 µM

Q: What about the zone of inhibition at 20 µg/disc [2] of the same compound?
A: 0 mm

Q: What about the zone of inhibition at 20 µg/disc [3] of the same compound?
A: 12 mm

Q: What about the zone of inhibition at 20 µg/disc [4] of the same compound?
A: 0 mm

Q: And the zone of inhibition at 20 µg/disc [5]?
A: 15 mm

Q: What about the zone of inhibition at 20 µg/disc [6] of the same compound?
A: 17 mm

Q: What about the IC50 [7] of the same compound?
A: 27 µM

Q: And the IC50 [8]?
A: 4 µM

Q: What about the IC50 [9] of the same compound?
A: 5 µM

Q: And the IC50 [10]?
A: 5 µM

Q: And the GI50 [11]?
A: 1.48 µM

Q: And the LC50 [11]?
A: 6.76 µM

Q: What about the TGI ([11]; read-out: pTGI (converted)) of the same compound?
A: 3.16 µM

Q: What about the GI50 [12] of the same compound?
A: 1.62 µM

Q: What about the LC50 [12] of the same compound?
A: 9.55 µM

Q: What about the TGI ([12]; read-out: pTGI (converted)) of the same compound?
A: 3.98 µM

Q: What about the GI50 [13] of the same compound?
A: 1.66 µM

Q: And the LC50 [13]?
A: 6.03 µM

Q: What about the TGI ([13]; read-out: pTGI (converted)) of the same compound?
A: 3.16 µM

Q: And the GI50 [14]?
A: 1.55 µM

Q: And the LC50 [14]?
A: 5.89 µM

Q: What about the TGI ([14]; read-out: pTGI (converted)) of the same compound?
A: 3.02 µM

Q: And the GI50 [15]?
A: 1.95 µM

Q: What about the LC50 [15] of the same compound?
A: 6.61 µM

Q: And the TGI ([15]; read-out: pTGI (converted))?
A: 3.63 µM

Q: And the GI50 [16]?
A: 2.69 µM

Q: And the LC50 [16]?
A: 6.46 µM

Q: What about the TGI ([16]; read-out: pTGI (converted)) of the same compound?
A: 4.17 µM

Q: What about the GI50 [17] of the same compound?
A: 1.66 µM

Q: And the LC50 [17]?
A: 5.75 µM

Q: And the TGI ([17]; read-out: pTGI (converted))?
A: 3.09 µM

Q: What about the GI50 [18] of the same compound?
A: 2.04 µM

Q: And the LC50 (50% lethal concentration) [18]?
A: 45.7 µM

Q: And the TGI ([18]; read-out: pTGI (converted))?
A: 5.89 µM

Q: And the GI50 ([19]; 786-0)?
A: 2.09 µM

Q: And the LC50 ([19]; 786-0)?
A: 6.03 µM

Q: And the TGI ([19]; 786-0, read-out: pTGI (converted))?
A: 3.55 µM

Q: What about the GI50 [20] of the same compound?
A: 1.29 µM

Q: What about the LC50 [20] of the same compound?
A: 5.13 µM

Q: And the TGI ([20]; read-out: pTGI (converted))?
A: 2.57 µM

Q: What about the GI50 [21] of the same compound?
A: 2.04 µM

Q: And the TGI ([21]; read-out: pTGI (converted))?
A: 3.89 µM

Q: What about the GI50 [22] of the same compound?
A: 1.55 µM

Q: And the LC50 [22]?
A: 5.37 µM

Q: What about the TGI ([22]; read-out: pTGI (converted)) of the same compound?
A: 2.88 µM

Q: What about the GI50 [23] of the same compound?
A: 2.09 µM

Q: What about the LC50 [23] of the same compound?
A: 6.31 µM

Q: What about the TGI ([23]; read-out: pTGI (converted)) of the same compound?
A: 3.63 µM

Q: And the GI50 [24]?
A: 1.78 µM

Q: What about the LC50 [24] of the same compound?
A: 5.75 µM

Q: And the TGI ([24]; read-out: pTGI (converted))?
A: 3.24 µM

Q: What about the GI50 [25] of the same compound?
A: 2.24 µM

Q: What about the LC50 [25] of the same compound?
A: 7.41 µM

Q: What about the TGI ([25]; read-out: pTGI (converted)) of the same compound?
A: 4.07 µM

Q: And the GI50 [26]?
A: 1.78 µM

Q: And the LC50 [26]?
A: 6.76 µM

Q: And the TGI ([26]; read-out: pTGI (converted))?
A: 3.47 µM

Q: What about the GI50 [27] of the same compound?
A: 2.09 µM

Q: And the LC50 [27]?
A: 7.08 µM

Q: What about the TGI ([27]; read-out: pTGI (converted)) of the same compound?
A: 3.8 µM

Q: And the GI50 [28]?
A: 1.78 µM

Q: And the LC50 [28]?
A: 6.03 µM

Q: And the TGI ([28]; read-out: pTGI (converted))?
A: 3.31 µM

Q: What about the GI50 [29] of the same compound?
A: 0.933 µM

Q: What about the LC50 [29] of the same compound?
A: 4.9 µM

Q: And the TGI ([29]; read-out: pTGI (converted))?
A: 2.19 µM

Q: What about the GI50 [30] of the same compound?
A: 1.86 µM

Q: And the LC50 [30]?
A: 7.41 µM

Q: And the TGI ([30]; read-out: pTGI (converted))?
A: 3.72 µM

Q: What about the GI50 [31] of the same compound?
A: 1.29 µM

Q: And the LC50 [31]?
A: 5.01 µM

Q: What about the TGI ([31]; read-out: pTGI (converted)) of the same compound?
A: 2.57 µM

Q: What about the GI50 [32] of the same compound?
A: 1.7 µM

Q: What about the LC50 [32] of the same compound?
A: 5.62 µM

Q: And the TGI ([32]; read-out: pTGI (converted))?
A: 3.09 µM

Q: And the GI50 [33]?
A: 2.14 µM

Q: What about the LC50 [33] of the same compound?
A: 7.24 µM

Q: And the TGI ([33]; read-out: pTGI (converted))?
A: 3.98 µM

Q: And the GI50 [34]?
A: 1.38 µM

Q: And the LC50 [34]?
A: 5.37 µM

Q: And the TGI ([34]; read-out: pTGI (converted))?
A: 2.75 µM

Q: And the GI50 [35]?
A: 1.95 µM

Q: What about the LC50 [35] of the same compound?
A: 7.41 µM

Q: What about the TGI ([35]; read-out: pTGI (converted)) of the same compound?
A: 3.8 µM

Q: What about the GI50 [36] of the same compound?
A: 2 µM

Q: What about the LC50 [36] of the same compound?
A: 6.17 µM

Q: What about the TGI ([36]; read-out: pTGI (converted)) of the same compound?
A: 3.47 µM

Q: And the GI50 [37]?
A: 1.82 µM

Q: And the CC50 [37, 42]?
A: 6.17 µM

Q: What about the TGI ([37]; read-out: pTGI (converted)) of the same compound?
A: 3.31 µM

Q: What about the GI50 [38] of the same compound?
A: 2 µM

Q: What about the LC50 [38] of the same compound?
A: 6.03 µM

Q: And the TGI ([38]; read-out: pTGI (converted))?
A: 3.47 µM

Q: What about the GI50 [39] of the same compound?
A: 1.86 µM

Q: And the LC50 (50% lethal concentration) [39]?
A: 5.89 µM

Q: And the TGI ([39]; read-out: pTGI (converted))?
A: 3.31 µM

Q: And the GI50 [40]?
A: 2.24 µM

Q: What about the CC50 [40, 42] of the same compound?
A: 8.71 µM

Q: And the TGI ([40]; read-out: pTGI (converted))?
A: 4.37 µM

Q: And the GI50 [41]?
A: 1.38 µM

Q: What about the LC50 [41] of the same compound?
A: > 100 µM

Q: What about the TGI ([41]; read-out: pTGI (converted)) of the same compound?
A: 4.9 µM
